Assays:
MS2 coat protein [1] = test: apparent Kd, MS2 coat protein; higher = weaker binding; RNA-MaP array
Outline: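 Designed RNAs were transcribed in place on an Illumina sequencing chip from sequenced DNA templates. At room temperature and with or without input ligand, they were incubated with fluorescently labeled MS2 coat protein from 1.5 nM to 3 μM, for 0.8–1.5 h at the lowest and 10–20 min at the highest concentrations. Apparent Kd is the median of the binding-curve fits made per cluster, with designs measured on fewer than 10 clusters excluded.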

MS2 coat protein [2] = test: apparent Kd, MS2 coat protein; higher = weaker binding; RNA-MaP array; FMN 200 µM where present
Outline: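 The apparent Kd is the median of filtered binding-curve fits, one per cluster, to green signal normalised to red-channel RNA signal and control-cluster median Fmax. The clusters were on Illumina sequencing chips, and stalled E. coli RNA polymerase had transcribed the designs on them. Titration used SNAP-549-labelled MS2 coat protein from 0.7 or 1.5 nM, doubling to 3 µM, without and then with constant ligand, in 100 mM Tris-HCl pH 7.5, 80 mM KCl, 4 mM MgCl2, BSA, DTT, yeast tRNA and Tween-20.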

[3] = designed as: ON switch for flavin mononucleotide, no ligand
[4] = ligand present: flavin mononucleotide, designed as: ON switch for flavin mononucleotide
[5] = designed as: OFF switch for flavin mononucleotide, no ligand
[6] = ligand present: flavin mononucleotide, designed as: OFF switch for flavin mononucleotide

## AAAACAUGAGGAUCACCCAUGUCCAAAUAAAUACACGGAACUAGAAGGGAAAAUCGAAAUUAAUAUCAGGAUAUAGGCAAAGCA
MS2 coat protein [1]; [3]
  apparent Kd: 53 nM
MS2 coat protein [1]; [4]
  apparent Kd: 42.2 nM

## AAAAUACAUGAGGAUCACCCAUGUGCUUUCUAUUCAGGAUAUGGUGGUACAGUGGACAUACCAGAAGGGAAUGAAA
MS2 coat protein [1]; [3]
  apparent Kd: 11.1 nM
MS2 coat protein [1]; [4]
  apparent Kd: 8.34 nM

## AAACGAGAGACAGAUACCAGCGCAGGAACGGAGUAUGGUGACAUGAGGAUCACCCAUGUGCGCCCUUGGCAGCUGAGCCGUAUUG
MS2 coat protein [1]; designed as: OFF switch for theophylline, no ligand
  apparent Kd: 27.9 nM
MS2 coat protein [1]; ligand present: theophylline, designed as: OFF switch for theophylline
  apparent Kd: 171 nM

## AAACGCUAUGCGGCCGCCACUAAGGUUGGCGUCUAUGUCGUUUAAGACAUGAGGAUCACCCAUGUUAGGACCGGGCAUGUCCGCG
MS2 coat protein [1]; designed as: OFF switch for tryptophan, no ligand
  apparent Kd: 21.2 nM
MS2 coat protein [1]; ligand present: tryptophan, designed as: OFF switch for tryptophan
  apparent Kd: 21.1 nM

## AAAUAUCAGUAGAAGGGCAUUUAAUCGAGACAUGCAGGAUAUACCAAUAACAGAUAAUUCUACAUGAGGAUCACCCAUGUACAG
MS2 coat protein [1]; [3]
  apparent Kd: 12.7 nM
MS2 coat protein [1]; [4]
  apparent Kd: 9.19 nM

## AAAUGGACGGCAGGAUAUGGACAAGGAAUAUUACCAGAAGGGCCCUAAUGCUCAUACAUGAGGAUCACCCAUGUUGUAAUCAAU
MS2 coat protein [1]; [5]
  apparent Kd: 17.8 nM
MS2 coat protein [1]; [6]
  apparent Kd: 12.7 nM

## AAAUGUGUAUAGGAUAUCUUGACCCACGCAUUCAGAGAAGGAUACACAUGAGGAUCACCCAUGUUGAGACGGAA
MS2 coat protein [1]; [5]
  apparent Kd: 15.5 nM
MS2 coat protein [1]; [6]
  apparent Kd: 43.9 nM

## AAAUUACGUAAGAAGGCCAUAGGAACUGAAGCAAGCUCGACGACACAUGAGGAUCACCCAUGUCUGGAGGAUAUUAUGAUAUCU
MS2 coat protein [1]; [3]
  apparent Kd: 10.3 nM
MS2 coat protein [1]; [4]
  apparent Kd: 9.64 nM

## AACAAGGAAGGAUAUACAUGAGGAUCACCCAUGUCACUAGGGCCUCCCGCUUCGCUGUGUAGAAGGACCAUGAA
MS2 coat protein [1]; [5]
  apparent Kd: 9.74 nM
MS2 coat protein [1]; [6]
  apparent Kd: 8.89 nM

## AACCUACAUGAGGAUCACCCAUGUGAGGAUAUUGCGGUUCUUAGCAUGAGAACCAUACCAAGAAGGCACAGGGC
MS2 coat protein [1]; [5]
  apparent Kd: 7.53 nM
MS2 coat protein [1]; [6]
  apparent Kd: 23.2 nM

## AACGCGCAAGAGAAGGGACGGGAGAUUCCGUGGGCUCUGAUCCUACAUGAGGAUCACCCAUGUAGUCAGGAUAUCUGGAGACGC
MS2 coat protein [1]; [5]
  apparent Kd: 106 nM
MS2 coat protein [1]; [6]
  apparent Kd: 124 nM

## AAGCGUAGCUAGGAUAUGUAAUGACGGCUUUGAACAGAAGGAGCUACAUGAGGAUCACCCAUGUGUCCGACACA
MS2 coat protein [1]; [5]
  apparent Kd: 15.9 nM
MS2 coat protein [1]; [6]
  apparent Kd: 125 nM

## AAGGCGUCAGGAUAUACGUCAUCUUCAAAUAACAUAACAAUACAUGAGGAUCACCCAUGUAGAAGGGACCAGCC
MS2 coat protein [1]; [5]
  apparent Kd: 6.37 nM
MS2 coat protein [1]; [6]
  apparent Kd: 6.46 nM

## AAUCUCUCUGCAGGAUAUGGUCGCUGAGCUACUCCAGAAGGGCAGUGAGUAAGAUCGUCAGACAUGAGGAUCACCCAUGUAUUU
MS2 coat protein [1]; [5]
  apparent Kd: 35.8 nM
MS2 coat protein [1]; [6]
  apparent Kd: 30.9 nM

## AAUCUGAUUGCGGCCGCCACUAAUUUUCCAUGAGUAUUGCAAUUACAUGAGGAUCACCCAUGUCAUAGGACCGGGCAUGACAUCU
MS2 coat protein [1]; designed as: ON switch for tryptophan, no ligand
  apparent Kd: 303 nM
MS2 coat protein [1]; ligand present: tryptophan, designed as: ON switch for tryptophan
  apparent Kd: 240 nM

## AAUGAAUCCAAGAAGGAACACCAGGCGCACGUAAUCCAACAUGAGGAUCACCCAUGUAUAUUCUGUAAGGAUAUUGGAUUAAAG
MS2 coat protein [1]; [5]
  apparent Kd: 7.45 nM
MS2 coat protein [1]; [6]
  apparent Kd: 7.24 nM

## AAUGUAUGUUAGGAUAUGGCCACGGCGAGGGACCCAGAAGGAACCACAUGAGGAUCACCCAUGUAAAAUAUGGA
MS2 coat protein [1]; [5]
  apparent Kd: 20.3 nM
MS2 coat protein [1]; [6]
  apparent Kd: 16.4 nM

## AAUUGGAUCACAUGAGGAUCACCCAUGUCGGAAACUUUACUCAGAAGGAUGUGUACUUUUUCCACAUAGGAUAUGAGUACGACA
MS2 coat protein [1]; [5]
  apparent Kd: 69.5 nM
MS2 coat protein [1]; [6]
  apparent Kd: 74.6 nM

## ACACCACAGCAGAAGGGUACAUUCUCCACGCGUACAGGAUAUGCGGACUCGGCGUCUCUGACAUGAGGAUCACCCAUGUUUUCU
MS2 coat protein [1]; [3]
  apparent Kd: 85.9 nM
MS2 coat protein [1]; [4]
  apparent Kd: 29.1 nM

## ACAUGAGGAUCACCCAUGUGCCUCGAUAGGUAACUGAGACCCAGAAGGCCAGCGCGUUGCGCCUUGGAGGAUAUGGCAAACAAG
MS2 coat protein [1]; [3]
  apparent Kd: 34.5 nM
MS2 coat protein [1]; [4]
  apparent Kd: 19.7 nM

## ACCGGAAAAGGAUAUCGAAUUAGCAACAUGAGGAUCACCCAUGUCUGUCGCUCGUGUAUUCGAGAAGGUUUCGCCC
MS2 coat protein [1]; [5]
  apparent Kd: 4.96 nM
MS2 coat protein [1]; [6]
  apparent Kd: 5.34 nM

## ACGAAUCCCGUUCCGUGAGGACAUGAGGAUCACCCAUGUUGCAGAAGGGCCGAGCGGAUGGCGAGGCAGGAUAUGCCACAGAUC
MS2 coat protein [1]; [5]
  apparent Kd: 27.6 nM
MS2 coat protein [1]; [6]
  apparent Kd: 105 nM

## ACGUAGGGCUAGAAGGCUCUAACAAGGUGCCCAUAAAAUAACAUGAGGAUCACCCAUGUUAGUAGAGAGGAUAUAGACUCAUGU
MS2 coat protein [1]; [5]
  apparent Kd: 18.4 nM
MS2 coat protein [1]; [6]
  apparent Kd: 19.3 nM

## ACUAGUAGGCAAGGAUAUGGCCUCAUAAGAUAGCCAGAAGGUGCUACGGACAUGAGGAUCACCCAUGUGCAGCUCGUACGGUGG
MS2 coat protein [1]; [3]
  apparent Kd: 367 nM
MS2 coat protein [1]; [4]
  apparent Kd: 155 nM

## AGAUAAUCUUGGGAUUUCGUACAUGAGGAUCACCCAUGUCCAGAGGAUAUGCAUAGACAGGCAUCGCAGAAGGCUGGUGAACAG
MS2 coat protein [1]; [3]
  apparent Kd: 35.4 nM
MS2 coat protein [1]; [4]
  apparent Kd: 27.6 nM

## AGAUCCGGCGUGAGGAUAUAGCAAGCAACUAACGACUAGAAGGCACAUGAGGAUCACCCAUGUCUGUUACACUA
MS2 coat protein [1]; [5]
  apparent Kd: 12.1 nM
MS2 coat protein [1]; [6]
  apparent Kd: 36.7 nM

## AGCAUGGUUGGAGGAUAUUCCGCCGUAGUGCUGAAUCCCGGACAUGAGGAUCACCCAUGUGAGCGGAAGAAGGCCAAGUUGUCC
MS2 coat protein [1]; [5]
  apparent Kd: 15.5 nM
MS2 coat protein [1]; [6]
  apparent Kd: 63.2 nM

## AGCCCUCAAUCAGGAUAUGUGUGCAUCUAUUGACUUCUAACUAGACAUGAGGAUCACCCAUGUGAACAGAAGGGAUUGUAAUCA
MS2 coat protein [1]; [5]
  apparent Kd: 19.9 nM
MS2 coat protein [1]; [6]
  apparent Kd: 19.6 nM

## AGUGGGUGUUAUGAUACCAGCGUAAUACACAACAUGAGGAUCACCCAUGUGGAGCCUCGCCGCCCUUGGCAGCAUUGGGCCCGCA
MS2 coat protein [1]; designed as: ON switch for theophylline, no ligand
  apparent Kd: 212 nM
MS2 coat protein [1]; ligand present: theophylline, designed as: ON switch for theophylline
  apparent Kd: 344 nM

## AGUUAGCCUGAUGAGGAUAUACACGCCCGGACAUGAGGAUCACCCAUGUUAACAAGUUAGCUAUUGUAGAAGGCAUCGAGGUGAUG
MS2 coat protein [1]; [3]
  apparent Kd: 44.8 nM
MS2 coat protein [1]; [4]
  apparent Kd: 33.5 nM

## AUAAAAGCCACAUGAGGAUCACCCAUGUAGCAGGAAGCCAGCAAGGAUAUCGCAACAGGAGGGAUCGAGAAGGAGCGUAACUAA
MS2 coat protein [1]; [3]
  apparent Kd: 23.7 nM
MS2 coat protein [1]; [4]
  apparent Kd: 18.2 nM

## AUAUAGGUAGGAUAUACAAUGAAUGGGCACCGUAAAACCAUACAUGAGGAUCACCCAUGUAGAAGGACCGGAAG
MS2 coat protein [1]; [5]
  apparent Kd: 7.86 nM
MS2 coat protein [1]; [6]
  apparent Kd: 12.5 nM

## UUUUACAUAGGAUAUAGUUGCUUUUACAUGAGGAUCACCCAUGUCUCUCCUCUCUCUCUUCUAGAAGGAUGUUUCU
MS2 coat protein [2]; [5]
  apparent Kd: 54.7 nM
MS2 coat protein [2]; [6]
  apparent Kd: 46.5 nM

## UUUUACCGAGGAUAUACAUAUAAAUAAUAAUCCUCAUUAUUACAUGAGGAUCACCCAUGUAGAAGGCGGAUUUU
MS2 coat protein [2]; [5]
  apparent Kd: 89.2 nM
MS2 coat protein [2]; [6]
  apparent Kd: 66.8 nM

## UUUUAGGCAGGAUAUACAUGAGGAUCACCCAUGUAAAUUUUUCGUUUAACUUGAAUGUGUAGAAGGGCCAUAUU
MS2 coat protein [2]; [5]
  apparent Kd: 20.5 nM
MS2 coat protein [2]; [6]
  apparent Kd: 21.4 nM

## UUUUAUGUCAAAGGAUAUAUAAAUAAAUUUAUAACAUGAGGAUCACCCAUGUACUUUAGUAUGAGGUAGAAGGUUGAUAAGAGA
MS2 coat protein [2]; [3]
  apparent Kd: 35.4 nM
MS2 coat protein [2]; [4]
  apparent Kd: 23.3 nM

## UUUUGUUUACAAGGAUAUCAAUUAUUUAUACUUCCUACAUGAGGAUCACCCAUGUUUUUAUAUUUUGAGAAGGUGUAAUGUCGG
MS2 coat protein [2]; [3]
  apparent Kd: 40.4 nM
MS2 coat protein [2]; [4]
  apparent Kd: 39 nM

## UUUUUACAUGAGGAUCACCCAUGUGAGGAUAUGGAUUCGCUGGCCGUAGCCAGUGGAUCCAGAAGGCGCGUGAU
MS2 coat protein [2]; [5]
  apparent Kd: 90 nM
MS2 coat protein [2]; [6]
  apparent Kd: 175 nM

## UUUUUAUUUGUAGGAUAUGGAGACAUGAGGAUCACCCAUGUAUGAUAAGCUAAAUUAUGCUGUGGCCAGAAGGAUAUUAUUUUU
MS2 coat protein [2]; [3]
  apparent Kd: 43.9 nM
MS2 coat protein [2]; [4]
  apparent Kd: 49.7 nM

## UUUUUGUGAGGAUAUCAGUAGUAAAUAAAUAAAAUUACUACUGAGAAGGCACAUGAGGAUCACCCAUGUUUUUU
MS2 coat protein [2]; [5]
  apparent Kd: 40.4 nM
MS2 coat protein [2]; [6]
  apparent Kd: 95.1 nM

## UUUUUUCCUCAUGUACAUGAGGAACAUGAGGAUCACCCAUGUAGAAGGAUUUCCCUUAAAUUAAGAUAGGAUAUACAUAUAUUU
MS2 coat protein [2]; [5]
  apparent Kd: 87 nM
MS2 coat protein [2]; [6]
  apparent Kd: 70.5 nM

## UUUUUUUUUGUGAGGAUAUACUUUUUUUUUUUUUUGUAGAAGGCACAUGAGGAUCACCCAUGUUUUUUUUUCUC
MS2 coat protein [2]; [5]
  apparent Kd: 11.7 nM
MS2 coat protein [2]; [6]
  apparent Kd: 11.3 nM

Source: the EternaBench riboswitch data
